The subject of experiment [1] is Rattus norvegicus. Nature of the experiment: Antiinflammatory activity in carrageenan-induced rat assessed as efficacy ratio for reduction in pleural effusion at 316 mg/kg, po after 5 hrs by Evans blue assay relative to control. Format: functional. A digest of the protocol: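 Rats given 316 mg/kg orally (two rats), then intrapleural injection of 5 mL 0.075% Evans blue/0.5% carrageenan type 7. Pleural effusion volume measured at 5 h. Efficacy ratio is control effusion volume divided by treated effusion volume, judged by sequential analysis; a ratio ≥1.30 counts as active.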

Experiment [2] relates to Rattus norvegicus. Put plainly: Antiinflammatory activity in Evans blue carrageenan-induced pleural effusion rat model assessed as decrease in volume of pleural fluid at 100 mg/kg relative to control.
For experiment [3], the system named is Rattus norvegicus. Put plainly: Antiinflammatory activity in adjuvant-induced arthritic rat chronic inflammation model assessed as […] at 31.6 mg/kg. Also on record: dose 31.6 mg/kg. It counts as functional, organism-based.

Molecules are shown by their SMILES. Calls of active or inactive are those of the source. The calls are words filed in the database; no cut-off is given here.

The text below walks through data of ChEMBL document CHEMBL3244351, “Aroyl- and arylisoquinolineacetic acids as antiinflammatory agents” (1978).

With `Br.Cc1cc2ccccc2c(C(=O)c2ccccc2)n1`, in the experiment on Rattus norvegicus [1], the T/C is 0.93. The result in the experiment on Rattus norvegicus [2] was inactive.
The matching figures for `Br.O=C(c1ccccc1)c1nccc2ccccc12`: 0.83 and “inactive”.
For the molecule `Br.CCOC(=O)c1cc2ccccc2cn1`, the T/C with Rattus norvegicus [1] is 1.97. Moreover, the Activity in the experiment with Rattus norvegicus [2] was found to be 1%.
In the same order, the values of `CCOC(=O)c1nc(-c2ccccc2)c2ccccc2c1OC(C)=O` are 1.06 and “inactive”.
In the same order, the values of `NC(=O)Cc1cc2ccccc2c(-c2ccccc2)n1` are 1.33 and 14%.
Consider `NC(=O)Cc1cc2ccccc2c(-c2ccc(Cl)cc2)n1`, for which the result with Rattus norvegicus [3] was inactive. Further, in the experiment on Rattus norvegicus [2], the Activity was determined as 22%.
On to `NC(=O)Cc1cc2ccccc2c(C(=O)c2ccccc2)n1`, for which the T/C in the experiment on Rattus norvegicus [1] is on record as 0.9. For the same molecule, the result with Rattus norvegicus [2] was inactive.
Regarding `CCCCC1C(=O)N(c2ccccc2)N(c2ccccc2)C1=O`, the outcome in the experiment with Rattus norvegicus [3] was Active.
Consider `Br.CCOC(=O)Cc1cc2ccccc2cn1`, for which the T/C with Rattus norvegicus [1] worked out at 1.2.
For the molecule `O=C(O)c1cc2ccccc2c(C(=O)c2ccccc2)n1`, the T/C in the experiment on Rattus norvegicus [1] was 1.28.
Turning to `NC(=O)Cc1cnc(-c2ccccc2)c2ccccc12`, the Activity in the experiment on Rattus norvegicus [2] is 9%.
As to `Br.O=C(c1ccccc1)c1ccccn1`, in the experiment with Rattus norvegicus [1], the T/C is given as 1.23. Also, in the experiment with Rattus norvegicus [2], the outcome was inactive.
The matching figures for `O=C(O)c1cc2ccccc2c(-c2ccccc2)n1`: 1.26 and “inactive”.
In the same order, the values of `O=C(O)c1ccc2ccccc2c1` [BETA-NAPHTOIC ACID] are 1.13 and “inactive”.
